# According to ChEMBL document CHEMBL4017515 (J Med Chem, 2017):
# Columns and labels:
# [1] = Aqueous solubility of compound; type: physicochemical
# Staphylococcus aureus [2] = experiment: Growth inhibition of Staphylococcus aureus Newman at 0.2 mM measured after overnight incubation; conditions: 200 µM
# Staphylococcus aureus [3] = experiment: Growth inhibition of Staphylococcus aureus USA400 MW2 at 0.2 mM measured after overnight incubation; conditions: 200 µM
# Staphylococcus aureus [4] = experiment: Growth inhibition of Staphylococcus aureus USA300 LAC at 0.2 mM measured after overnight incubation; conditions: 200 µM
# Staphylococcus aureus [5] = experiment: Growth inhibition of Staphylococcus aureus Mu50 at 0.2 mM measured after overnight incubation; conditions: 200 µM
# [6] = Tmax in Sprague-Dawley rat at 5 mg/kg, iv after 24 hrs by LC/MS/MS analysis; type: ADME, organism-based; conditions: in vivo
# Procedure, shortened: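 Male SD rats (230-260 g), six in total across routes. Single intravenous dose of 5 mg/kg in 10% castor oil/water. Blood sampled at various time points over 24 h. Compound concentration in blood quantified by LC-MS/MS.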
# [7] = Half life in Sprague-Dawley rat at 5 mg/kg, iv after 24 hrs by LC/MS/MS analysis; type: ADME, organism-based; conditions: in vivo
# Procedure, shortened: (§1)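 Male SD rats (230-260 g), six in total; compound in 10% castor oil/water given once IV at 5 mg/kg or PO at 10 mg/kg. Blood sampled at various time points over 24 h, and drug concentration measured by LC-MS/MS.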
# [8] = Half life in Sprague-Dawley rat at 10 mg/kg, po after 24 hrs by LC/MS/MS analysis; type: ADME, organism-based; conditions: in vivo; procedure, shortened: as §1
# [9] = Tmax in Sprague-Dawley rat at 10 mg/kg, po after 24 hrs by LC/MS/MS analysis; type: ADME, organism-based; conditions: in vivo
# Procedure, shortened: (§2)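 Male SD rats (230-260 g), six in total across routes. Compound dissolved in 10% castor oil/water, given orally at 10 mg/kg, with an IV arm at 5 mg/kg for comparison. Blood sampled at various time points over 24 h. Blood concentrations measured by LC-MS/MS.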
# [10] = Cmax in Sprague-Dawley rat at 5 mg/kg, iv after 24 hrs by LC/MS/MS analysis; type: ADME, organism-based; design: dose 5 mg/kg, route intravenous; conditions: in vivo; procedure, shortened: as §1
# [11] = Cmax in Sprague-Dawley rat at 10 mg/kg, po after 24 hrs by LC/MS/MS analysis; type: ADME, organism-based; design: dose 10 mg/kg, route oral; conditions: in vivo; procedure, shortened: as §1
# [12] = AUC (0 to t) in Sprague-Dawley rat at 5 mg/kg, iv after 24 hrs by LC/MS/MS analysis; type: ADME, organism-based; design: dose 5 mg/kg, time < 24 hr, route intravenous; conditions: in vivo; procedure, shortened: as §1
# [13] = AUC (0 to t) in Sprague-Dawley rat at 10 mg/kg, po after 24 hrs by LC/MS/MS analysis; type: ADME, organism-based; design: dose 10 mg/kg, time < 24 hr, route oral; conditions: in vivo; procedure, shortened: as §1
# [14] = AUC (0 to infinity) in Sprague-Dawley rat at 5 mg/kg, iv after 24 hrs by LC/MS/MS analysis; type: ADME, organism-based; design: dose 5 mg/kg, time infinity, route intravenous; conditions: in vivo; procedure, shortened: as §1
# [15] = AUC (0 to infinity) in Sprague-Dawley rat at 10 mg/kg, po after 24 hrs by LC/MS/MS analysis; type: ADME, organism-based; design: dose 10 mg/kg, time infinity, route oral; conditions: in vivo; procedure, shortened: as §1
# [16] = Mean residence time (0 to t) in Sprague-Dawley rat at 5 mg/kg, iv after 24 hrs by LC/MS/MS analysis; type: ADME, organism-based; conditions: in vivo; procedure, shortened: as §1
# [17] = Mean residence time (0 to t) in Sprague-Dawley rat at 10 mg/kg, po after 24 hrs by LC/MS/MS analysis; type: ADME, organism-based; conditions: in vivo; procedure, shortened: as §1
# [18] = Mean residence time (0 to infinity) in Sprague-Dawley rat at 5 mg/kg, iv after 24 hrs by LC/MS/MS analysis; type: ADME, organism-based; conditions: in vivo; procedure, shortened: as §1
# [19] = Mean residence time (0 to infinity) in Sprague-Dawley rat at 10 mg/kg, po after 24 hrs by LC/MS/MS analysis; type: ADME, organism-based; conditions: in vivo; procedure, shortened: as §1
# [20] = Oral bioavailability in Sprague-Dawley rat at 10 mg/kg after 24 hrs by LC/MS/MS analysis; type: ADME, organism-based; conditions: in vivo; procedure, shortened: as §2
# [21] = test system: Staphylococcus aureus LAC; experiment: Inhibition of CrtN in Staphylococcus aureus USA300 LAC assessed as H2O2-induced bacterial death by measuring fold reduction in survival rate at 1 uM preincubated for 24 hrs followed by H2O2 addition measured after 30 mins by serial dilution method
# Procedure, shortened: (§3)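 Strain grown in TSB at 37 °C for 24 h with or without 1 μM compound, or with NAC. Cells washed in PBS and set at 4×10^6 CFU per 250 μL. H2O2 added to 1.5% final, then incubated 30 min at 37 °C with shaking at 250 rpm. Reaction quenched with 1000 U/mL catalase; survivors counted by serial dilution CFU on TSA/TSB.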
# [22] = test system: Staphylococcus aureus subsp. aureus MW2; experiment: Inhibition of CrtN in Staphylococcus aureus USA400 MW2 assessed as H2O2-induced bacterial death by measuring fold reduction in survival rate at 1 uM preincubated for 24 hrs followed by H2O2 addition measured after 30 mins by serial dilution method; procedure, shortened: as §3
# [23] = test system: Staphylococcus aureus LAC; experiment: Inhibition of CrtN in Staphylococcus aureus USA300 LAC assessed as bacterial death by measuring survival rate measured after 6 hrs by serial dilution method (reference value: 12%)
# Procedure, shortened: (§4)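 Overnight cultures in PBS (1×10^7 CFU/mL) mixed 1:9 with healthy-volunteer human whole blood (1×10^6 CFU/mL final). Held 6 h at 37 °C; surviving CFU counted by serial dilution plating on TSA/TSB.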
# [24] = test system: Staphylococcus aureus subsp. aureus MW2; experiment: Inhibition of CrtN in Staphylococcus aureus USA400 MW2 assessed as bacterial death by measuring survival rate measured after 6 hrs by serial dilution method (reference value: 20.67%); procedure, shortened: as §4
# [25] = test system: Staphylococcus aureus LAC; experiment: Inhibition of CrtN in Staphylococcus aureus USA300 LAC assessed as H2O2-induced bacterial death by measuring survival rate at 1 uM preincubated for 24 hrs followed by H2O2 addition measured after 30 mins by serial dilution method (reference value: 24%)
# [26] = test system: Staphylococcus aureus subsp. aureus MW2; experiment: Inhibition of CrtN in Staphylococcus aureus USA400 MW2 assessed as H2O2-induced bacterial death by measuring survival rate at 1 uM preincubated for 24 hrs followed by H2O2 addition measured after 30 mins by serial dilution method (reference value: 26.3%)
SMILES,solubility [1] [µg/mL],further results
CN(C/C=C/c1ccc(C(F)F)cc1)Cc1ccc2c(c1)OCCC2.Cl,16300,–
CN(C/C=C/c1ccc(-c2ccccc2)cc1)Cc1ccc2c(c1)CCO2.Cl,4400,growth inhibition (GI) (Staphylococcus aureus [2]): Non-Toxic; growth inhibition (GI) (Staphylococcus aureus [3]): Non-Toxic; growth inhibition (GI) (Staphylococcus aureus [4]): Non-Toxic; growth inhibition (GI) (Staphylococcus aureus [5]): Non-Toxic; Tmax [6]: 4.98 min; half-life [7]: 2.27 h; half-life [8]: 1.7 h; Tmax [9]: 2 h; Cmax [10]: 2040 ng/mL; Cmax [11]: 41.8 ng/mL; AUC(0-t) at 24 h [12]: 1330 ng·h/mL; AUC(0-t) at 24 h [13]: 156 ng·h/mL; AUC(0-inf) [14]: 1360 ng·h/mL; AUC(0-inf) [15]: 177 ng·h/mL; MRT last at 24 h [16]: 0.9 h; MRT last at 24 h [17]: 2.61 h; MRT inf [18]: 1.13 h; MRT inf [19]: 3.28 h; bioavailability [20]: 6.5%
Br.CN(C/C=C/C=C/c1ccc(-c2ccccc2)cc1)Cc1ccc2c(c1)OCCC2,2800,–
CN(C/C=C/C=C/c1ccc(-c2ccccc2)cc1)Cc1ccc2c(c1)OCCC2,–,fold change (FC) [21]: 10; fold change (FC) [22]: 10; Survival [23]: 0.23%; Survival [24]: 0.53%
CN(C/C=C/c1ccc(C(F)(F)F)cc1F)Cc1ccc2c(c1)CCO2.Cl,16300,–
CN(C/C=C/c1ccc(-c2ccccc2)cc1)Cc1ccc2c(c1)CCO2,–,fold change (FC) [21]: 10; fold change (FC) [22]: 10; Survival [23]: 0.12%; Survival [24]: 0.2%
CN(C/C=C/C=C/c1ccc(-c2ccccc2)cc1)Cc1ccc2c(c1)OCCC2.O=C(O)CCC(=O)O,2300,–
CN(C/C=C/c1ccc(C(F)(F)F)cc1)Cc1ccc2c(c1)CCCC2.Cl,700,–
CC(=O)O.CN(C/C=C/C=C/c1ccc(-c2ccccc2)cc1)Cc1ccc2c(c1)OCCC2,4100,–
CN(C/C=C/c1ccc(Br)cc1)Cc1ccc2c(c1)CCCC2.Cl,2000,–
CN(C/C=C/C=C/c1ccc(-c2ccccc2)cc1)Cc1ccc2c(c1)OCCC2.O=P(O)(O)O,12900,–
CN(C/C=C/c1ccc(-c2ccccc2)cc1)Cc1ccc2c(c1)CCO2.O=S(=O)(O)O,1800,–
CN(C/C=C/c1ccc(C(F)(F)F)cc1)Cc1ccc2c(c1)CCO2.Cl,14600,–
COc1ccc(/C=C/CN(C)Cc2ccc3c(c2)CCCC3)cc1.Cl,900,–
CN(C/C=C/C=C/c1ccc(-c2ccccc2)cc1)Cc1ccc2c(c1)OCCC2.O=C(O)C(F)(F)F,1700,–
CCOc1ccc(/C=C/CN(C)Cc2ccc3c(c2)CCO3)cc1.Cl,11600,–
CC(=O)N[C@@H](CS)C(=O)O,–,Survival [25]: 54.7%; Survival [26]: 57%
CN(C/C=C/c1ccc(-c2ccccc2)cc1)Cc1ccc2c(c1)CCO2.O=C(O)CC(O)(CC(=O)O)C(=O)O,2300,–
CN(C/C=C/C=C/c1ccc(-c2ccccc2)cc1)Cc1ccc2c(c1)OCCC2.O=C(O)CC(O)(CC(=O)O)C(=O)O,1600,–
CN(C/C=C/c1ccc(Cl)cc1)Cc1ccc2c(c1)CCCCC2.Cl,1200,–
CC(O)C(=O)O.CN(C/C=C/C=C/c1ccc(-c2ccccc2)cc1)Cc1ccc2c(c1)OCCC2,6500,–

SMILES,solubility [1] [µg/mL],further results
CN(C/C=C/c1ccc(Br)cc1)Cc1ccc2c(c1)CCCCC2.Cl,600,–
CN(C/C=C/c1ccc(-c2ccccc2)cc1)Cc1ccc2c(c1)CCO2.O=C(O)/C=C\C(=O)O,1200,–
CC(=O)O.CN(C/C=C/c1ccc(-c2ccccc2)cc1)Cc1ccc2c(c1)CCO2,4700,–
CN(C/C=C/C=C/c1ccc(-c2ccccc2)cc1)Cc1ccc2c(c1)OCCC2.Cl,3800,growth inhibition (GI) (Staphylococcus aureus [2]): Non-Toxic; growth inhibition (GI) (Staphylococcus aureus [3]): Non-Toxic; growth inhibition (GI) (Staphylococcus aureus [4]): Non-Toxic; growth inhibition (GI) (Staphylococcus aureus [5]): Non-Toxic
CN(C/C=C/c1ccc(Cl)cc1)Cc1ccc2c(c1)CCCC2.Cl,1900,–
CN(C/C=C/C=C/c1ccc(-c2ccccc2)cc1)Cc1ccc2c(c1)OCCC2.O=S(=O)(O)O,1100,–
COc1ccc(/C=C/CN(C)Cc2ccc3c(c2)CCCCC3)cc1.Cl,1400 to 4100,–
CCOc1ccc(/C=C/CN(C)Cc2ccc3c(c2)OCCC3)cc1.Cl,10200,–
CN(C/C=C/c1ccc(-c2ccccc2)cc1)Cc1ccc2c(c1)CCO2.O=C(O)C(F)(F)F,1500,–
CN(C/C=C/c1ccc(C(F)(F)F)cc1)Cc1ccc2c(c1)OCCC2.Cl,13200,–
CN(C/C=C/C=C/c1ccc(-c2ccccc2)cc1)Cc1ccc2c(c1)OCCC2.O=C(O)/C=C\C(=O)O,1300,–
CN(C/C=C/c1ccc(-c2ccccc2)cc1)Cc1ccc2c(c1)CCO2.O=C(O)C(O)C(O)C(=O)O,5700,–
CN(C/C=C/c1ccc(C(F)(F)F)cc1)Cc1ccc2c(c1)CCCCC2.Cl,2600,–
CC(O)C(=O)O.CN(C/C=C/c1ccc(-c2ccccc2)cc1)Cc1ccc2c(c1)CCO2,6200,–
CN(C/C=C/c1ccc(-c2ccccc2)cc1)Cc1ccc2c(c1)CCO2.O=P(O)(O)O,16200,–
CN(C/C=C/C=C/c1ccc(-c2ccccc2)cc1)Cc1ccc2c(c1)OCCC2.O=C(O)C(O)C(O)C(=O)O,4600,–
Br.CN(C/C=C/c1ccc(-c2ccccc2)cc1)Cc1ccc2c(c1)CCO2,2200,–
CN(C/C=C/c1ccc(-c2ccccc2)cc1)Cc1ccc2c(c1)CCO2.O=C(O)CCC(=O)O,3300,–
CN(C/C=C/c1ccc(Cl)cc1)Cc1ccc2c(c1)OCCC2.Cl,11500,–
CN(C/C=C/c1ccc(C(F)(F)F)cc1F)Cc1ccc2c(c1)OCCC2.Cl,15200,–
